UHRF1 binding – blocks human UHRF1 binding to methylated DNA; inhibition, % at 4.4 µM; UHRF1 binding to methylated oligo, TR-FRET; Q96T88; 0.75% of 370,000 active; in the data active means inhibition above about 21%;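 further: UHRF1 SRA domain binding a hemimethylated CpG hairpin DNA probe; 0% = median of test compound wells and 100% = reference inhibitor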
LEDGF integ inh – blocks HIV-1 LEDGF/p75-dependent DNA integration; TR-FRET IN-LEDGF/p75 DNA integration, Eu/Cy5; inhibition, % at 3.7 µM; 0.64% of 370,000 active; AID 743269;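 active means inhibition above the screen-wide mean plus 3 SD, cut at about 13% in these data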;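 further: signal is the Cy5 over europium emission ratio at 671 and 618 nm; 0% = plate median of compound wells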
TDP2 absorb – TDP2 (human) inhibition, absorbance primary screen; recombinant TDP2, T5PNP hydrolysis, p-nitrophenol absorbance 415 nm; inhibition, % at 12.8 µM; 0.34% of 370,000 active;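 active means inhibition above the mean of all tested compounds plus 3 SD, set per campaign, cut at about 25% in these data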;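 further: 0% = DMSO with enzyme and 100% = buffer with substrate but no TDP2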
Target sequence (O95551 whole entry, looked up): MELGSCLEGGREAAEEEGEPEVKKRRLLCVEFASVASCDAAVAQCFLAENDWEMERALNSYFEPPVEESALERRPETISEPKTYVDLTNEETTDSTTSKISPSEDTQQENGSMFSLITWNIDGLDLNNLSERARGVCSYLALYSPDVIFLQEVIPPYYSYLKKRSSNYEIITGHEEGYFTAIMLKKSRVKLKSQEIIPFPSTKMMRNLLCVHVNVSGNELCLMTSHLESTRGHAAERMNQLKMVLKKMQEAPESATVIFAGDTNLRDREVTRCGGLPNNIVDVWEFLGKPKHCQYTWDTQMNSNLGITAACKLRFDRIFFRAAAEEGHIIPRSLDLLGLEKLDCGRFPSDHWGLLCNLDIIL
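System – recombinant human TDP2 · Quantity – TDP2 enzyme at 120 nM final · Doses – single concentration, 12.8 µM nominal, with 1% DMSO · Incubation – 2 h at 37 °C · Measured by – epi absorbance of p-nitrophenol freed from T5PNP by hydrolysis · Read-out – % inhibition relative to enzyme-containing and enzyme-free wells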
MBD2 DNA inh – MBD2-methylated oligo binding inhibition; Q9UBB5; TR-FRET, MBD2 binding to methylated oligonucleotide; inhibition, % at 4.4 µM; 0.31% of 370,000 active; AID 686964; in the data active means inhibition above about 13%
TDP2 confirm – confirmation of human TDP2 inhibitors. recombinant human TDP2, absorbance read-out. 22% of 1,100 active. inhibition, % at 12.8 µM. AID 743263. shares compounds with TDP2 absorb; in the data active means inhibition above about 25%;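 further: 0% = vehicle with enzyme and 100% = no enzyme buffer only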
IN multimer up – activates HIV-1 integrase multimerization in LEDGF counter-screen; shares compounds with LEDGF integ inh; TR-FRET HIV-1 integrase multimerization, biochemical; activation, % at 7.7 µM; 17% of 2,000 active; in the data active means activation above about 8.9%
TRFRET interf – TR-FRET optical interference, LEDGF/p75 integration counter-screen; shares compounds with LEDGF integ inh; 2,000 tested, under 10 active; inhibition, % at 7.7 µM; TR-FRET optical interference counterscreen, HIV-1 IN multimerization;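 active means inhibition above the mean over all tested compounds plus 3 SD, which no compound reached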;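 further: 0% = integrase with antibodies and DMSO and 100% = antibodies without integrase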
LEDGF integ conf – LEDGF/p75-dependent HIV-1 integration inhibition, confirmation; 36% of 2,000 active; inhibition, % at 3.7 µM; TR-FRET LEDGF/p75-dependent HIV-1 integration, biochemical; shares compounds with LEDGF integ inh; AID 1053136; in the data active means inhibition above about 14%
* = called active by the depositor; x = no result given. Sampled rows, rich in hits. Any-hit rate of the full collection: about 1.6%.

SMILES | UHRF1 binding | LEDGF integ inh | TDP2 absorb | MBD2 DNA inh | TDP2 confirm | IN multimer up | TRFRET interf | LEDGF integ conf
O=C(O)c1ccc(NC2=C/C(=N/S(=O)(=O)c3ccccc3)c3ccccc3C2=O)cc1 | 8 | 49* | 72* | -11 | 77* | 7 | -23 | 72*
CCc1ccc(S(=O)(=O)/N=C2\C=C(Nc3cccc(C(=O)O)c3)C(=O)c3ccccc32)cc1 | 7 | 47* | 69* | -5 | 74* | 3 | -9 | 74*
CCc1ccc2nc(/N=C(\N)NC(=O)c3ccccc3)nc(C)c2c1 | 1 | 4 | 7 | 0 | x | x | x | x
CC(C)C[C@@H](CNCC(=O)[C@H](Cc1c[nH]c2ccccc12)NC(=O)c1[nH]cnc1C(=O)N[C@@H](C)CN)NC(=O)c1nc[nH]c1C(=O)N[C@@H](CC(=O)O)C(=O)O | 20 | -1 | 8 | 5 | x | x | x | x
CC(=O)N(/N=C1\Sc2ccccc2C1=O)c1ccccc1C | -8 | 34* | 63* | -8 | 63* | 1 | -2 | 44*
CCOC(=O)C1=C(COC(=O)c2ccc([N+](=O)[O-])s2)NC(=O)NC1C (stereo not drawn) | 3 | 31* | 39* | -1 | 41* | 0 | -2 | 61*
Cc1[nH]nc2c1C(c1ccccc1)N(c1ccccc1)C2=O (stereo not drawn) | -1 | -1 | 5 | -4 | x | x | x | x
CCOc1cc(/C=N/Nc2nnc(C)n2N)ccc1OC(C)=O | 8 | 30* | 43* | 1 | 8 | 2 | -7 | 4
COc1ccc(O)c(C(c2c(C)[nH][nH]c2=O)c2c(C)[nH][nH]c2=O)c1 | 14 | 22* | 73* | 9 | 73* | 0 | -1 | 12
CCCCCn1c(NC(=O)c2ccco2)c(S(=O)(=O)c2ccc(C)cc2)c2nc3ccccc3nc21 | 14 | 17* | 69* | 1 | 1 | 17* | -61 | 21*
COc1ccc(N)c2c1OCCC2=O | 7 | 19* | 34* | -3 | -2 | -1 | 2 | -5
COc1ccc(C2CC(=O)C(c3ccc(C#N)cc3)=CN2Cc2ccccc2)cc1 (stereo not drawn) | -1 | -5 | 5 | 1 | x | x | x | x
CCOc1ccc(NC(=S)Nc2ccc3nsnc3c2)cc1 | 10 | 40* | 72* | -9 | 74* | 8 | -30 | 74*
CC(C)CCNC(=O)[C@@H](Cc1ccccc1)NC(=O)[C@H]1O[C@@H](n2ccc(=O)[nH]c2=O)[C@H](O)[C@@H]1O | -1 | 0 | 1 | 2 | x | x | x | x
Cc1cc(/C=C2\SC(=S)NC2=O)c(C)n1C | 23* | 38* | 25* | 6 | -4 | 14* | -49 | 12
O=C(NN1C(=O)/C(=C/C=C/c2ccccc2)SC1=S)c1ccncc1 | -12 | 1 | -13 | -5 | x | x | x | x
Nc1ccc(Br)c2cccnc12 | 4 | 54* | 47* | -15 | 41* | 1 | -4 | 53*
CN1C(=O)c2cc(NS(C)(=O)=O)ccc2OC[C@H]2O[C@@H](CC(=O)NCc3ccc(-c4ccccc4)cc3)CC[C@@H]21 | 8 | 2 | 3 | 11 | x | x | x | x
CCN1/C(=C/c2ccc3cc(C)ccc3[n+]2CC)Sc2cc(C)ccc21 | 3 | -1 | 2 | -6 | x | x | x | x
N#CCCn1[nH]c(-c2ccccc2)cc1=O | 18 | 27* | 85* | 11 | 11 | 7 | -23 | 6
Cc1nn(-c2ccccc2)c(N)c1C1(O)C(=O)Nc2ccc([N+](=O)[O-])cc21 (stereo not drawn) | -4 | -4 | 33* | 0 | -4 | x | x | x
Cc1cc(=O)c2c(o1)C(=O)c1occc1C2=O | 40* | 51* | 36* | 11 | 21 | 35* | -125 | 56*
CCc1nnc(N/N=C/c2cc(Br)c(O)cc2O)n1N | 5 | 50* | 37* | -5 | 3 | 11* | -53 | -3
O=C(N/N=C/c1ccc(O)cc1O)C(=O)N/N=C/c1ccc(O)cc1O | -2 | 15* | 26* | 6 | 7 | 13* | -64 | 26*
COC(=O)[C@]12C[C@H](CC(=O)NCc3cccc(C(F)(F)F)c3)C(=O)N(Cc3ccco3)C1=C[C@H](C(C)C)O[C@@H]2C1CC1 | -2 | -3 | 0 | 0 | x | x | x | x
SMILES | UHRF1 binding | LEDGF integ inh | TDP2 absorb | MBD2 DNA inh | TDP2 confirm | IN multimer up | TRFRET interf | LEDGF integ conf
C[C@H](O)[C@@H]1C(=O)N2CCc3c([nH]c4cccc(-c5ccccc5)c34)[C@@H]2C[C@@H]1N(C)C(=O)C1CCCCC1 | 1 | 4 | -2 | -1 | x | x | x | x
Cc1nnc2ccc(N3CCCCC3)nn12 | -4 | -3 | -8 | -7 | x | x | x | x
CCOc1ccc(N=Cc2ccc([N+](=O)[O-])cc2)c(O)c1 | -7 | 20* | -9 | -9 | x | 11* | -38 | -3
NS(=O)(=O)c1cccc(C(=O)NC2CCSc3ccccc32)c1 (stereo not drawn) | 0 | 2 | -6 | -2 | x | x | x | x
CCc1nnc(N/N=C\c2ccc(OC(C)=O)c(OC)c2)n1N | 3 | 30* | 54* | 2 | 4 | -1 | 5 | -3
O=C(NCCc1ccccc1)OCc1cn(Cc2ccc(C(F)(F)F)cc2)nn1 | 5 | 1 | -3 | 1 | x | x | x | x
CN(Cc1ccco1)c1ncnc2ccc(-c3ccccc3Cl)cc12 | 0 | -2 | -14 | -4 | x | x | x | x
OC(c1ccccc1)(c1ccccc1)C1CCN(CCCNc2ccc(C(F)(F)F)cc2)CC1 | 4 | 6 | -2 | -5 | x | x | x | x
CN(C)c1cccc2c(S(=O)(=O)Nc3ccccn3)cccc12 | -1 | 19* | 56* | 0 | 21 | 0 | -2 | -2
CCOc1ccc2noc3c2c1C(=O)c1ccccc1-3 | -4 | 12 | 39* | -11 | 34* | x | x | x
Cc1ccc2cc(N)ccc2n1 | -1 | -6 | -4 | -7 | x | x | x | x
O=C(O)c1cc(Cl)ccc1-c1ccc(/C=C/c2cc(C(F)(F)F)[nH]c(=O)n2)o1 | 3 | 17* | 0 | 1 | x | -1 | 6 | 11
CC(=O)Nc1ccc(C(=O)CSc2nnnn2C)cc1 | -1 | -1 | 22 | -5 | x | x | x | x
COC(=O)C1=C(C)N(Cc2cccc(C(F)(F)F)c2)C(=NCc2ccc(C(F)(F)F)cc2)NC1c1ccccc1C(F)(F)F (stereo not drawn) | -1 | -5 | -5 | -2 | x | x | x | x
COC(=O)c1ccc(CN2C(=O)[C@]3(OCCC=C[C@H]3C)c3ccccc32)cc1 | 1 | 2 | 6 | 2 | x | x | x | x
CCCC(C)C(=O)NC1CCCCN(C)C1=O (stereo not drawn) | -2 | 3 | 0 | 0 | x | x | x | x

Screening data as filed in PubChem.
